Assay results taken from ChEMBL document CHEMBL1156692, “Synthesis of novel 7-benzylamino-2H-1,4-benzoxazin-3(4H)-ones as anticonvulsant agents” (Eur J Med Chem, 2008).

What was measured:
[1] = Neurotoxicity in ip dosed C57B/6 mouse after 30 mins by rotarod test; type: toxicity, organism-based; conditions: in vivo
Procedure, shortened: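 Minimal neurotoxicity in mice was scored on the rotarod, 30 min after i.p. administration. TD50 was reported in mg/kg with a range in parentheses.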

Mus musculus [2] = test: Anticonvulsant activity in C57B/6 mouse assessed as inhibition of pentylenetetrazole-induced tonic seizures at 50 mg/kg, ip after 0.5 hrs relative to control; type: functional; parameters: scale not given: the % may be the effect or the level left; conditions: route intraperitoneal
Procedure, shortened: (§1)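 Seizures in mice were induced by pentylenetetrazole 85 mg/kg in saline, s.c., 30 min after i.p. test agent. Animals were caged singly and watched for 30 min. Clonic and tonic seizures and deaths were counted.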

Mus musculus [3] = test: Anticonvulsant activity in C57B/6 mouse assessed as inhibition of isoniazid-induced tonic seizures at 50 mg/kg, ip after 0.5 hrs relative to control; type: functional; parameters: scale not given: the % may be the effect or the level left; conditions: route intraperitoneal
Procedure, shortened: (§2)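 Isoniazid-induced seizure model in mice. Isoniazid 250 mg/kg was given 30 min after i.p. test agent. Clonic seizures, tonic seizures and lethality were counted. Treated groups were compared with the control group.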

Mus musculus [4] = test: Anticonvulsant activity in C57B/6 mouse assessed as inhibition of strychnine-induced clonic seizures at 50 mg/kg, ip after 0.5 hrs relative to control; type: functional; parameters: scale not given: the % may be the effect or the level left; conditions: route intraperitoneal
Procedure, shortened: (§3)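 Strychnine chlorhydrate in saline (1.2 mg/kg) was injected s.c. into mice 30 min after i.p. test agent. Animals were caged singly and observed for 30 min. Seizure onset time, clonic and tonic seizure counts and lethality were recorded. Controls received vehicle only.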

Mus musculus [5] = test: Anticonvulsant activity in C57B/6 mouse assessed as inhibition of strychnine-induced tonic seizures at 50 mg/kg, ip after 0.5 hrs relative to control; type: functional; parameters: scale not given: the % may be the effect or the level left; conditions: route intraperitoneal; procedure, shortened: as §3
Mus musculus [6] = test: Anticonvulsant activity in C57B/6 mouse assessed as inhibition of isoniazid-induced clonic seizures at 50 mg/kg, ip after 0.5 hrs relative to control; type: functional; parameters: scale not given: the % may be the effect or the level left; conditions: route intraperitoneal; procedure, shortened: as §2
Mus musculus [7] = test: Toxicity in isoniazid-induced seizure C57B/6 mouse model assessed as lethality at 50 mg/kg, ip after 0.5 hrs relative to control; type: organism-based; parameters: dose 50 mg/kg, route intraperitoneal; conditions: in vivo
Procedure, shortened: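 Mice received the test agent i.p., then isoniazid 250 mg/kg 30 min later. Clonic seizures, tonic seizures and lethality were recorded, and treated groups were compared with a control group.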

Mus musculus [8] = test: Toxicity in strychnine-induced seizure C57B/6 mouse model assessed as lethality at 50 mg/kg, ip after 0.5 hrs relative to control; type: organism-based; parameters: dose 50 mg/kg, route intraperitoneal; conditions: in vivo
Procedure, shortened: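 Test agent given i.p.; controls received vehicle only. After 30 min, strychnine chlorhydrate 1.2 mg/kg in saline was injected s.c. Mice were caged individually and observed 30 min, recording seizure onset time, clonic and tonic seizure numbers and lethality.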

Mus musculus [9] = test: Anticonvulsant activity in C57B/6 mouse assessed as inhibition of pentylenetetrazole-induced clonic seizures at 50 mg/kg, ip after 0.5 hrs relative to control; type: functional; parameters: scale not given: the % may be the effect or the level left; conditions: dose 100 mg/kg; route intraperitoneal; in the assay text read “100 mg/kg” for “50 mg/kg”; procedure, shortened: as §1
Mus musculus [10] = test: Anticonvulsant activity in ip dosed C57B/6 mouse assessed as inhibition of maximal electroshock-induced seizures; type: functional; conditions: C57B/6, ip
Mus musculus [11] = organism: Mus musculus; test: Protective index, ratio of TD50 for C57B/6 mouse by rotarod test to ED50 for C57BL/6 mouse by MES test; type: functional

Structure (SMILES): CCOc1ccc(CNc2ccc3c(c2)OCC(=O)N3)cc1
- TD50 at 0.5 h [1]: > 300 mg/kg

Structure (SMILES): O=C1COc2cc(NCc3cccc(F)c3)ccc2N1
- TD50 at 0.5 h [1]: 228 mg/kg

Structure (SMILES): Cc1ccc(CNc2ccc3c(c2)OCC(=O)N3)cc1
- TD50 at 0.5 h [1]: > 300 mg/kg

Structure (SMILES): O=C1COc2cc(NCc3ccccc3)ccc2N1
- TD50 at 0.5 h [1]: 182 mg/kg

Structure (SMILES): O=C1COc2cc(NCc3ccc(F)cc3)ccc2N1
- TD50 at 0.5 h [1]: 228 mg/kg

Structure (SMILES): NC(=O)N1c2ccccc2C=Cc2ccccc21 [CARBAMAZEPINE]
- Activity (Mus musculus [2]): 20%
- Activity (Mus musculus [3]): 10%
- TD50 at 0.5 h [1]: 74.4 mg/kg
- Activity (Mus musculus [4]): 40%
- Activity (Mus musculus [5]): 30%
- Activity (Mus musculus [6]): 10%
- Activity (Mus musculus [7]): 0%
- Activity (Mus musculus [8]): 0%
- Activity (Mus musculus [9]): 100%
- ED50 (Mus musculus [10]): 9.2 mg/kg

Structure (SMILES): O=C1COc2cc(NCc3ccc(Cl)cc3)ccc2N1
- TD50 at 0.5 h [1]: > 300 mg/kg

Structure (SMILES): O=C1COc2ccccc2N1
- TD50 at 0.5 h [1]: > 300 mg/kg
- ED50 (Mus musculus [10]): 300 mg/kg

Structure (SMILES): O=C1COc2cc(NCc3ccccc3Cl)ccc2N1
- TD50 at 0.5 h [1]: > 300 mg/kg

Structure (SMILES): O=C1COc2cc(NCc3ccc4c(c3)OCO4)ccc2N1
- TD50 at 0.5 h [1]: > 300 mg/kg
- Ratio (Mus musculus [11]): >4.7
- ED50 (Mus musculus [10]): 63.4 mg/kg

Structure (SMILES): CN(Cc1ccc(F)cc1)c1ccc2c(c1)OCC(=O)N2C
- TD50 at 0.5 h [1]: > 300 mg/kg

Structure (SMILES): O=C1COc2cc(NCc3ccc(Br)cc3)ccc2N1
- TD50 at 0.5 h [1]: > 300 mg/kg

Structure (SMILES): O=C1COc2cc(NCc3ccccc3F)ccc2N1
- TD50 at 0.5 h [1]: 183 mg/kg
